Screens as filed in PubChem BioAssay.
Compounds with a hit are over-represented: about 4.5% of the library has one in this group of screens.
UPR XBP1 act = adaptive UPR (XBP1) activation; CHO-XBP1 luciferase reporter, IRE1-XBP1 UPR activation, luminescence; percent of tunicamycin response, DMSO as zero; activation, % at 20 µM; AID 463104; hit rate 0.33% among 330,000;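 active = versus positive control, 20 µM dose yields 30% or more activation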;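 also: 100% = tunicamycin at 10 µg/mL and 0% = DMSO only wells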
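Material: CHO cell line with stable XBP1 luciferase reporter; schedule: 16-18 h cell attachment at 37 °C, then 6 h compound exposure; signal: glow luminescence from Steady-Glo reagent; medium: serum-containing F12 medium, 10% FBS; benchmarks: tunicamycin 10 µg/mL and vehicle-only wells; read-out: percent activation relative to tunicamycin reference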
NS3 helicase inh = HCV NS3 helicase inhibition; NS3 helicase DNA unwinding, Cy5 molecular beacon fluorescence; inhibition, % at 10.9 µM; hit rate 0.56% among 290,000; AID 1800;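 active = inhibition above the mean of all tested compounds plus 3 SD, set per campaign, cut at about 35% in these data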;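 also: 0% = DMSO wells and 100% = thioflavine S control wells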
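System: NS3 helicase fragment of HCV / Schedule: 1 h at 25 °C / Control set: DMSO alone as 0% and 110 µM thioflavine S as 100% / Reagent: Cy5/quencher beacon DNA duplex and ATP to start / Technique: Cy5 fluorescence / Replication: singlicate / Evaluation: % inhibition of end-to-start signal ratio versus controls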
UPR CHOP act = apoptotic UPR (CHOP) activation. CHO-CHOP luciferase reporter, luminescence; percent of tunicamycin response over DMSO baseline. activation, % at 10 µM. hit rate 0.34% among 330,000;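 active = at 10 µM dose, activation of 40% or more, normalized to positive control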;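 also: 100% = tunicamycin at 10 µg/mL and 0% = DMSO alone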
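Test system: CHO-CHOP cells, stable luciferase reporter of PERK-eIF2a-CHOP signalling | Quantity: 500 CHO-CHOP cells per well | Buffer or medium: F12 plus 10% serum | Compound dosing: 10 µM single point, 0.5% DMSO | Schedule: 6 h compound treatment, 37 °C | Signal: Luciferase luminescence | Control set: Tunicamycin high control, DMSO low control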
p97 inhibitor = inhibitors of human p97 ATPase. inhibition, % at 8 µM. recombinant p97 ATPase, Kinase-Glo ATP luminescence, 3 h. hit rate 0.42% among 220,000. P55072; in the data active = inhibition above about 15%;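 also: 0% = DMSO vehicle and 100% = wells lacking enzyme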
Target sequence (P55072 whole entry, looked up): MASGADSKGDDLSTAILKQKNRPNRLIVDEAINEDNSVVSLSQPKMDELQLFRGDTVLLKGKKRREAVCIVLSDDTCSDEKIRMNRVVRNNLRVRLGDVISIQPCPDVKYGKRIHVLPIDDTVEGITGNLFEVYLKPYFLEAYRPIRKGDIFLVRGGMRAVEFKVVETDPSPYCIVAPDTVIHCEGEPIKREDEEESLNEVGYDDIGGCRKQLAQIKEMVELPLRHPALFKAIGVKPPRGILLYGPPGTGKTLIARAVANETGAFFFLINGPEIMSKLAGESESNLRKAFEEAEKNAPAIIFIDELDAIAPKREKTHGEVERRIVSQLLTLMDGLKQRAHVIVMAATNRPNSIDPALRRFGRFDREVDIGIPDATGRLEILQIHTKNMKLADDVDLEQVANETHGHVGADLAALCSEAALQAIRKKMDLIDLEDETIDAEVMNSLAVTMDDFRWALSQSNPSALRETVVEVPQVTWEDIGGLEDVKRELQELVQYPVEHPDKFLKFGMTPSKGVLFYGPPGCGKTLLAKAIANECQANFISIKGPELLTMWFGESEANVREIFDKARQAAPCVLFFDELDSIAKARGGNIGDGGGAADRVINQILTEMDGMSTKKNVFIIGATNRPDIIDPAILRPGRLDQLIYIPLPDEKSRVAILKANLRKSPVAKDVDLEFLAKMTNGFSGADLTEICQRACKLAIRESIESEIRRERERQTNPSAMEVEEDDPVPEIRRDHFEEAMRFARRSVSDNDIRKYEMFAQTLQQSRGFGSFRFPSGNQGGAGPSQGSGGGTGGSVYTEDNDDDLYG
M18AAP inhibitor = blocks P. falciparum M18 aspartyl aminopeptidase | recombinant PfM18AAP, H-Glu-NHMec fluorogenic cleavage | inhibition, % at 7.35 µM | hit rate 1.2% among 290,000 | AID 1822;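 active = inhibition above the campaign mean inhibition over all tested compounds plus 3 SD, cut at about 28% in these data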;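 also: 0% = plate median of test compound wells and 100% = 2 mM ZnCl2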
CHOP inh = inhibitors of CHOP induction in ER stress response | CHO-K1 CHOP-promoter luciferase, tunicamycin-induced, 15-18 h | inhibition, % at 10 µM | hit rate 3.8% among 220,000;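 active = compounds that reduced the stress-induced luciferase reporter signal by more than about 70% of percent inhibition, limit read from the data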;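 also: 0% = tunicamycin plus vehicle and 100% = wells without tunicamycin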
The depositor's hits bear a star; . = no result shown.

SMILES	UPR XBP1 act	NS3 helicase inh	UPR CHOP act	p97 inhibitor	M18AAP inhibitor	CHOP inh
Cc1cc(C)c(S(=O)(=O)Nc2ccc(N(C)C)cc2)c(C)c1-n1cnnn1	-5.3	-6.0	0.7	.	16.6	.
COc1ccc(-c2cc(C3CCN(c4ccc(C(C)=O)cc4[N+](=O)[O-])CC3)[nH]n2)cc1	2.8	-4.7	4.8	2.0	-12.0	86.5*
CC(=O)/C=C(\C)Nc1ccccc1O	-2.5	11.8	1.7	-5.7	29.0*	8.8
CCOc1ccccc1N/C=C/C(=O)C(C)(C)C	-0.2	-1.2	0.0	2.2	-3.4	74.0*
N#Cc1c(N)nc2c(c1-c1ccc3c(c1)OCO3)CCCCCC2	2.0	-14.3	4.5	2.5	-2.5	86.0*
CCN(CC)C(=O)CC(c1ccc(OC)cc1)c1c(OC)cc(OC)c2ccc(=O)oc12 (configuration not stated)	0.3	.	-1.8	.	.	21.9
CCOC(=O)c1c(C)nc2c(c1-c1ccc(OC)c(OC)c1)C(=O)c1ccccc1-2	4.3	2.8	0.0	-4.4	-1.3	85.3*
CCC/C(C#Cc1ccsc1)=C1/c2ccccc2C(=O)N1c1ccccc1	1.8	.	-1.2	.	.	.
CCn1c2ccccc2c2cc(NC(=O)c3coc(=O)c(Br)c3)ccc21	73.3*	12.7	99.5*	3.3	-2.8	30.4
Cn1cccc1C(=O)NC(=O)COC(=O)CC12CC3CC(CC(Br)(C3)C1)C2	-0.2	1.7	0.0	0.7	-1.1	29.2
O=C(NC1CCCCC1)C(c1ccccn1)N(C(=O)c1csnn1)c1ccccc1F (configuration not stated)	-5.2	-1.5	-0.9	.	4.2	.
COc1ccc(N=Cc2nc(-c3ccccc3)oc2OC(C)=O)cc1	4.1	-0.4	0.6	4.6	4.0	-1.7
CN(C)c1ccc(/C=N/N=C/c2ccccc2O)cc1	-4.5	1.2	-4.9	6.6	-3.5	80.6*
CCOc1ccccc1C(=O)Nc1cc(C)ccc1NC(=O)c1ccco1	-0.9	3.4	-0.4	.	-2.5	.
Cc1ccc(N(CC(=O)Nc2cc(Cl)ccc2Oc2ccccc2)S(C)(=O)=O)cc1C	-5.5	-5.2	1.0	-11.4	-5.2	89.0*
O=C(CCl)Nc1cccc(S(=O)(=O)N2CCCCCC2)c1	-0.5	0.6	14.7	4.6	4.3	92.9*
COc1ccc(OCc2nnc(SCC(=O)Nc3ccc(C)cc3)o2)cc1	0.3	6.0	0.5	.	-6.8	.
COc1cc(C2NCC(c3ccc(Cl)cc3Cl)c3c2[nH]c2ccccc32)cc(OC)c1OC (configuration not stated)	-2.0	-57.1	5.3	0.3	1.5	76.6*
CCOC(=O)c1cc(=O)n(Cc2ccccc2C)c2ccccc12	1.6	-0.3	-1.4	-5.1	3.5	70.6*
O=C1CC2(CCN(C(=O)C(=O)c3c[nH]c4ccccc34)CC2)Oc2ccccc21	-2.5	-3.9	1.4	.	-4.2	.
COc1ccc(-c2cc3ncc(C(C)=O)c(C)n3n2)cc1	1.4	0.7	3.6	-6.3	-7.1	-4.7
O=C1OC(c2cccs2)=N/C1=C/c1ccc(-c2cccc(C(=O)O)c2)o1	.	29.9	.	0.8	8.1	-7.4
CN(Cc1ccccc1Br)C(=O)CN1C(=O)NC2(CCCCCC2)C1=O	-1.5	.	0.0	.	.	.
c1ccc2c3c([nH]c2c1)-c1[nH]ncc1CC3	2.2	-6.5	3.8	-0.5	-4.2	70.6*
O=C(Nc1ccccc1Br)C1CCN(S(=O)(=O)c2cccs2)CC1	-3.7	.	0.4	.	.	.
SMILES	UPR XBP1 act	NS3 helicase inh	UPR CHOP act	p97 inhibitor	M18AAP inhibitor	CHOP inh
COC(=O)c1ccc(N2CCC(c3cc(-c4ccc(OC)cc4)n[nH]3)CC2)c([N+](=O)[O-])c1	8.4	-38.3	4.6	-3.9	-10.1	78.8*
COc1ccc(/C(C)=N/OC/C(O)=C(\C#N)c2nc3ccccc3[nH]2)c(OC)c1	1.4	-4.6	1.3	9.1	6.7	95.2*
CC(=O)Nc1cc(Cl)c(N=Cc2ccc(O)cc2O)cc1Cl	-0.6	10.4	-1.3	5.3	14.9	5.4
NC(=O)CC(NC(=O)Cc1ccc(Br)cc1)c1ccc(NCc2ccc(F)cc2)c([N+](=O)[O-])c1 (configuration not stated)	-2.1	.	0.6	.	.	93.4*
CCCCC/C=C/C1=CC(=O)C[C@H](c2ccc(OC)c(OC)c2)C1	0.8	.	-1.3	.	.	.
Cc1ccc(C)c(NC(=O)CN(C)C(=O)c2ccccc2OCc2ccccc2Cl)c1	1.2	.	-0.4	.	.	.
O=C(/C(=C/c1ccccc1)c1ccccc1)N1CCCCC1	-1.2	-6.5	-1.9	-2.5	-7.7	86.9*
CC(C)N(Cc1nc(-c2ccccc2)no1)C(=O)c1ccc(Cl)cc1	1.8	-2.9	0.0	-6.6	2.8	61.2
CCCc1ccc(C(=O)N2CCN(c3ccccc3OCC)CC2)cc1	-1.8	2.3	-2.6	-2.4	-4.1	70.7*
Cc1ccc(NC(=S)NCc2cccnc2)cc1	0.5	-0.4	-2.3	-5.3	10.2	32.9
COC(=O)c1sccc1NC(=S)N1CC(C)CC(C)C1 (configuration not stated)	.	0.6	.	-4.5	-4.5	92.9*
COC(=O)c1sccc1NC(=O)c1cc(-c2cc(C)ccc2C)nc2ccccc12	0.2	11.9	1.2	2.3	-8.1	92.8*
CCOC(=O)c1c(NC(=O)CN2CCCCC2)sc2c1CCN(C(=O)OCC)C2	-1.8	-16.8	2.0	-2.3	1.8	81.4*
OC(CON=C1c2ccccc2-c2ccccc21)CN1CCNCC1 (configuration not stated)	3.9	-33.5	1.1	1.9	2.6	1.2
CCOc1ccc(S(=O)(=O)N2CC(=O)Nc3ccccc32)cc1	-2.6	-12.3	-1.2	.	-7.8	.
COc1ccc([N+](=O)[O-])cc1NC(=S)NC(NC(=O)C(c1ccccc1)c1ccccc1)C(Cl)(Cl)Cl (configuration not stated)	2.5	-0.3	15.5	-1.2	4.7	72.8*
Cc1ccc(NNC(=O)C(O)(c2cccc(C(F)(F)F)c2)c2cccc(C(F)(F)F)c2)cc1	-1.4	4.0	-0.3	4.0	-5.8	106.9*
O=C(Nc1ccc(N2CCOCC2)cc1)Nc1ccc(Cl)c(Cl)c1	2.6	-1.7	3.7	-8.4	14.4	79.3*
CC1C(c2ccccc2)N(C)C(c2ccccc2)CC1(O)c1ccc(F)cc1 (configuration not stated)	.	-17.4	.	2.4	-6.8	84.8*
COC(=O)c1cc(CN2CCN(c3ccccc3C)CC2)ccc1O	-2.4	-7.3	-3.2	-5.9	-0.2	72.0*
Cc1cc(C(=O)CSc2nc3ccccc3o2)c(C)n1C1CC1	5.8	17.7	6.0	-1.1	20.8	-35.7
COc1cc(NC(=O)Cn2nc(C(F)(F)F)c(Br)c2C)cc([N+](=O)[O-])c1	-2.8	2.6	3.4	-4.1	1.7	94.4*
CC1=C(C(=O)OC(C)C)C(c2ccccc2Cl)CC(=O)N1 (configuration not stated)	-4.1	-1.1	-1.1	-5.9	5.8	76.4*
